These results are taken from ChEMBL document CHEMBL5113395, “Azetidin-2-one-based small molecules as dual hHDAC6/HDAC8 inhibitors: Investigation of their mechanism of action and impact of dual inhibition profile on cell viability” (Eur J Med Chem, 2022).

Data set [1] has as its target Histone deacetylase 1 (Homo sapiens, UniProt Q13547). Kind of data set: Inhibition of recombinant human full length C-terminal FLAG/His-tagged HDAC1 expressed in Sf9 insect cells using ZMAL (Z-(Ac)Lys-AMC as substrate measured after 90 mins by fluorescence plate reader analysis.
Data set [2] has as its target T1, Polyamine deacetylase HDAC10 (Homo sapiens, UniProt Q969S8).
T1 sequence (Q969S8 whole entry): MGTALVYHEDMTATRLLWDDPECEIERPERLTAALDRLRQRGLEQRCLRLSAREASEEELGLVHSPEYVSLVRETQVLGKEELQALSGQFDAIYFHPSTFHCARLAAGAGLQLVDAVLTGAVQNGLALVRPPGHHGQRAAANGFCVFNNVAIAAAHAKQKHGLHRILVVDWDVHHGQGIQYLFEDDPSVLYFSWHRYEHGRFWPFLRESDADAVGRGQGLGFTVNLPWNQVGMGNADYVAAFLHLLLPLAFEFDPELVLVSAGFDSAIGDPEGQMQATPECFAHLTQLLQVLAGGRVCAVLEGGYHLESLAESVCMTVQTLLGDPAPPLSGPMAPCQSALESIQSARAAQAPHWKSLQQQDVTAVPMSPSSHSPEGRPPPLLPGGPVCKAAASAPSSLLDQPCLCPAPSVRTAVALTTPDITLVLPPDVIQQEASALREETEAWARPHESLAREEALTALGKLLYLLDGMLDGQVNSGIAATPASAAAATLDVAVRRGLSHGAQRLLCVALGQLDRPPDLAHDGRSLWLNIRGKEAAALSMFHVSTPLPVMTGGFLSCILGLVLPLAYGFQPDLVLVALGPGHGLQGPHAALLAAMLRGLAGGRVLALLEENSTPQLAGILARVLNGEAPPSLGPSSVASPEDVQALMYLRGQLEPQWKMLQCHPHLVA
Kind of data set: Inhibition of recombinant human N-terminal FLAG tagged HDAC10 expressed in baculovirus infected Sf9 insect cells using fluorogenic substrate measured after 30 mins by fluorescence plate reader analysis.

For data set [3], the species on record is Homo sapiens. Kind of data set: Selectivity index, ratio of IC50 for inhibition of recombinant human full length N-terminal GST-tagged HDAC6 expressed in Sf9 cells to IC50 for inhibition of recombinant human HDAC8. An outline of the steps: (§1)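 HDAC1 and HDAC6 IC50 values from the ZMAL fluorogenic assay: 37 °C for 90 min, then trypsin/TSA development, read at ex 390/em 460 nm. HDAC8 IC50 from the kit enzyme (0.45 U/reaction), 0.5% DMSO, 15 min preincubation with compound, 50 μM Fluor de Lys substrate, 1 h at 30 °C. HDAC8 reaction quenched with TSA (2 μM) in developer, 1 h, read at ex 370/em 450 nm, IC50 by nonlinear regression. Ratio of IC50s.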

For data set [4], the species on record is Homo sapiens. Description: Selectivity index, ratio of IC50 for inhibition of recombinant human full length C-terminal FLAG/His-tagged HDAC1 expressed in Sf9 insect cells to IC50 for inhibition of recombinant human full length N-terminal GST-tagged HDAC6 expressed in Sf9 cells. The method, boiled down: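 Human recombinant HDAC1 or HDAC6 in Tris-HCl pH 8.0 buffer (NaCl, KCl, MgCl2, 1 mg/mL BSA). Incubated with inhibitor dilutions in DMSO and fluorogenic ZMAL substrate (126 μM) at 37 °C for 90 min. Stopped with trichostatin A/trypsin, 30 min at 37 °C. Fluorescence read at ex 390/em 460 nm. IC50 from at least three determinations; ratio HDAC1/HDAC6 IC50.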

Data set [5] is filed under the species Homo sapiens. Description: Selectivity index, ratio of IC50 for inhibition of recombinant human full length C-terminal FLAG/His-tagged HDAC1 expressed in Sf9 insect cells to IC50 for inhibition recombinant human HDAC8. The method, boiled down:
as §1

The target in data set [6] is T2, Histone deacetylase 8 (Homo sapiens) (UniProt Q9BY41).
T2 sequence (whole entry): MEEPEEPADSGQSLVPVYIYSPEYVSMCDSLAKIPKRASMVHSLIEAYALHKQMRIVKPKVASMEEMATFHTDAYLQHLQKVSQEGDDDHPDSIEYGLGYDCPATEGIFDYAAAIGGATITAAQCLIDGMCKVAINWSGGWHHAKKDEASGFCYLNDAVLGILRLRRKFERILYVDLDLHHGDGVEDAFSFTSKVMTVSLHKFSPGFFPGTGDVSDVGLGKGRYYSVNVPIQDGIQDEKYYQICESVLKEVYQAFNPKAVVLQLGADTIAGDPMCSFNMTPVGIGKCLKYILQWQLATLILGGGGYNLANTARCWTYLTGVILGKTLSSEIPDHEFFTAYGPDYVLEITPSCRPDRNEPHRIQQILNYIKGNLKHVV
Description: Inhibition of HDAC8 in human U-937 cells assessed as increase in acetylation level of SMC3 at 10 uM measured after 48 hrs by Western blot analysis. The class given is cell-based. An outline of the steps: (§2)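 HCT116 or U937 cells were treated at 10 µM for 24–48 h and lysed in NP40 buffer with protease/phosphatase inhibitors. 50 µg protein was resolved by SDS-PAGE and probed with anti-acetyl-SMC3 (Lys105/106, 1:1000), normalized to GAPDH (1:3000). PCI served as positive control, and band intensities were semi-quantified by densitometry.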

For data set [7], the target named is T2, Histone deacetylase 8 (Homo sapiens). Description: Inhibition of HDAC8 in human HCT-116 cells assessed as increase in acetylation level of SMC3 at 10 uM measured after 24 hrs by Western blot analysis. The data set is classed as cell-based. An outline of the steps: as §2
Data set [8] deals with HCT-116. Description: Antiproliferation activity against human HCT-116 cells assessed as reduction in cell viability at 5 to 50 uM measured after 48 hrs by MTT assay. The data set is classed as functional, cell-based. The following applies: dose 5-50 µM. An outline of the steps: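 HCT116 cells in DMEM with 10% heat-inactivated FBS were seeded at 3×10^4 cells/well and treated in triplicate at 1, 5, 10 and 50 µM for 24 and 48 h. MTT at 0.5 mg/mL was added for 3 h, formazan was dissolved in DMSO, and absorbance was read at 570 nm.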

Data set [9] has as its system U-937. Description: Antiproliferation activity against human U-937 cells assessed as reduction in cell viability at 5 to 50 uM measured after 48 hrs by CCK-8 assay. The class given is functional, cell-based. Conditions: dose 5-50 µM. An outline of the steps: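 U937 cells were exposed in triplicate to 1, 5, 10 and 50 µM for 24 and 48 h. CCK-8 (WST-8) reagent was then added, with 3 h further incubation at 37 °C, and absorbance was read at 450 nm to give viability.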

Data set [10] in a line: Cytotoxicity against mouse NIH3T3 cells assessed as inhibition of cell growth by neutral red uptake assay.

Activity calls are given as the source filed them. The calls are words filed in the database; no cut-off is given here.

Chain of Histone deacetylase 1 (Q13547 whole entry): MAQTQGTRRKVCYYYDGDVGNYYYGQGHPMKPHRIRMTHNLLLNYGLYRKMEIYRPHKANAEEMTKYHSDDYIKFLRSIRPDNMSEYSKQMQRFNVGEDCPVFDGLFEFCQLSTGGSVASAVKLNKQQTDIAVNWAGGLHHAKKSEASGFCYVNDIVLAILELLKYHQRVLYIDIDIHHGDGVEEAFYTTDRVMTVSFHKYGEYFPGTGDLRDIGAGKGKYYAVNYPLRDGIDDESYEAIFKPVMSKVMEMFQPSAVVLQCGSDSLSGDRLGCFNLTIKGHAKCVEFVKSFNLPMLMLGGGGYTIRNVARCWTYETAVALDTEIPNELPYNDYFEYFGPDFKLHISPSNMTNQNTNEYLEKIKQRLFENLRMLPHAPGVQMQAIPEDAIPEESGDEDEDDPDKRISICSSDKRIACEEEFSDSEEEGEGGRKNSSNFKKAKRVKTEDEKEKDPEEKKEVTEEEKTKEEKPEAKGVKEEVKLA

For the compound `O=C(NO)c1ccc(CC(=O)N2CCC(N3CC(c4ccccc4)(c4ccccc4)C3=O)CC2)cc1`, the IC50 is 9.7 µM in [1] and 5.1 µM in [2]. The Ratio IC50 was 1 in data set [3], 106 in [4] and 86 in data set [5]. For the same compound, the inhibition result in data set [6] and in data set [7] was “Active” each time. Besides, the result in data set [8] and in [9] was Active. Further, the CC50 in [10] is 48 µM.
As for `O=C(NO)c1ccc(CNC(=O)N2CCC(N3C(=O)[C@H](c4ccccc4)[C@H]3c3ccccc3)CC2)cc1` (racemic), the IC50 in data set [1] is 4.2 µM; in [2], 6.6 µM. For the same compound, the Ratio IC50 in [3] worked out at 2; in data set [4], 200; in data set [5] it was 100. Further, the inhibition entry in data set [6] and in data set [7] was “Active” throughout. Also, the result in data set [8] and in data set [9] was Active. For the same compound, the CC50 in data set [10] worked out at 101 µM.
For the compound `O=C(NO)c1ccc(CNC(=O)N2CCC(N3CC(c4ccccc4)(c4ccccc4)C3=O)CC2)cc1`, the IC50 in data set [1] turned out to be 4.3 µM; in [2], 6.5 µM. The Ratio IC50 in data set [3] stood at 29; in data set [4] it was 1260; in data set [5] it was 43. Further, the inhibition result in [6] and in [7] was “Active” each time. For the same compound, the outcome in data set [8] and in data set [9] was Active. For the same compound, the CC50 in data set [10] amounted to 40 µM.
